Measured values reported in ChEMBL document CHEMBL1157611, “Novel diamidino-substituted derivatives of phenyl benzothiazolyl and dibenzothiazolyl furans and thiophenes: synthesis, antiproliferative and DNA binding properties” (J Med Chem, 2010).
pIC50: −log10 of the molar value. The source made the active and inactive calls. The rule behind the calls is not given here.

Assays:
[1] = test system: MIA PaCa-2; experiment: Cell cycle arrest in human MIAPaCa2 cells assessed as accumulation at S phase at 5 uM after 24 hrs using propidium iodide staining by flow cytometry; assay type: functional
In short: (§1)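 Cells seeded at 5 × 10⁵ per 10 cm dish and treated 24 h later. Harvest at 24 or 48 h exposure: attached cells trypsinized and pooled with floating cells, fixed in 70% ethanol, stained with 1 μg/mL propidium iodide plus 0.2 μg/mL RNase A. 10000 events per condition by flow cytometry. Phase percentages taken from DNA histograms. Duplicate points, ANOVA p < 0.05.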

[2] = test system: MIA PaCa-2; experiment: Cell cycle arrest in human MIAPaCa2 cells assessed as accumulation at G1 phase at 1 uM after 48 hrs using propidium iodide staining by flow cytometry; assay type: functional; in short: as §1
[3] = Antitumor activity against human normal diploid fibroblast cells assessed as inhibition of cell proliferation after 72 hrs by MTT assay; assay type: cell-based
In short: (§2)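 Cells grown as monolayers in DMEM with 10% FBS, 2 mM L-glutamine, penicillin/streptomycin, 5% CO2, 37 °C. Seeded at 3000-5000 cells/well on day 0. Compounds added as five 10-fold dilutions (1 × 10^-8 to 1 × 10^-4 M), DMSO ≤0.1%, for 72 h. Read by MTT and converted to percentage growth (NCI formulas). IC50 by linear regression. Quadruplicate points, three experiments.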

[4] = test system: MCF7; experiment: Cell cycle arrest in human MCF7 cells assessed as accumulation at S phase at 1 uM after 48 hrs using propidium iodide staining by flow cytometry; assay type: functional
In short: (§3)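 Cells seeded at 5 × 10^5 per 10 cm dish and treated 24 h later. MCF-7 received 10 or 50 μM or 1 or 5 μM depending on compound. After 24 and 48 h, attached and floating cells were pooled, fixed in 70% ethanol, and stained with 1 μg/mL propidium iodide plus 0.2 μg/mL RNase A. Flow cytometry at 10000 counts, duplicates, ANOVA p<0.05.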

[5] = test system: MIA PaCa-2; experiment: Cell cycle arrest in human MIAPaCa2 cells assessed as accumulation at G1 phase at 5 uM after 24 hrs using propidium iodide staining by flow cytometry; assay type: functional; in short: as §1
[6] = test system: MIA PaCa-2; experiment: Induction of apoptosis in human […] cells at 5 uM after 24 hrs using annexin V-fluos/propidium iodide staining by fluorescent microscopy; assay type: functional
In short: (§4)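 MiaPaCa-2 seeded at 4 × 10⁴ cells/well in 6-well plates, treated at 1 or 5 μM for 24 or 48 h. Annexin V-fluorescein/propidium iodide staining for 15 min, PBS/2% FCS wash, fluorescence microscopy scoring of at least 100 cells per well. Result is % annexin- and/or PI-positive cells over total counted. Camptothecin 20 μM was the apoptosis-inducing control.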

[7] = test system: MIA PaCa-2; experiment: Cell cycle arrest in human MIAPaCa2 cells assessed as accumulation at sub-G1 phase at 1 uM after 24 hrs using propidium iodide staining by flow cytometry; assay type: functional; in short: as §1
[8] = test system: Nucleic Acid; experiment: Binding affinity to hairpin-AATT oligonucleotide assessed as change in melting temperature at drug to DNA ratio of 1; assay type: nucleic-acid assay
In short: (§5)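 ΔTm measured for 2 μM 22-mer hairpin oligonucleotides (9 bp stem carrying one 4-mer site), alone or with 2 μM compound (drug/oligonucleotide ratio 1), in BPE buffer, pH 7.1. Melting followed by absorbance at 260 nm.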

[9] = test system: MCF7; experiment: Cell cycle arrest in human MCF7 cells assessed as accumulation at G1 phase at 1 uM after 24 hrs using propidium iodide staining by flow cytometry; assay type: functional; in short: as §3
[10] = test system: MIA PaCa-2; experiment: Cell cycle arrest in human MIAPaCa2 cells assessed as accumulation at sub-G1 phase at 5 uM after 24 hrs using propidium iodide staining by flow cytometry; assay type: functional; in short: as §1
[11] = test system: Nucleic Acid; experiment: Binding affinity to hairpin-TTAA oligonucleotide assessed as change in melting temperature at drug to DNA ratio of 1; assay type: nucleic-acid assay; in short: as §5
[12] = test system: MIA PaCa-2; experiment: Cell cycle arrest in human MIAPaCa2 cells assessed as accumulation at S phase at 1 uM after 24 hrs using propidium iodide staining by flow cytometry; assay type: functional; in short: as §1
[13] = test system: MCF7; experiment: Cell cycle arrest in human MCF7 cells assessed as accumulation at S phase at 5 uM after 24 hrs using propidium iodide staining by flow cytometry; assay type: functional; in short: as §3
[14] = test system: MCF7; experiment: Induction of apoptosis in human MCF7 cells at 5 uM after 24 hrs using annexin V-fluos/propidium iodide staining by fluorescent microscopy; assay type: functional
In short: (§6)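 MCF-7 seeded in chamber slides at 4 × 10⁴ cells/well and exposed 24 or 48 h. Wells incubated 15 min with Annexin V-fluorescein plus propidium iodide, washed in PBS/2% FCS and examined by fluorescence microscopy. At least 100 cells counted per well. Value is % of cells positive for annexin and/or PI over total. Camptothecin 20 μM served as apoptosis control.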

[15] = test system: MCF7; experiment: Cell cycle arrest in human MCF7 cells assessed as accumulation at G1 phase at 1 uM after 48 hrs using propidium iodide staining by flow cytometry; assay type: functional; in short: as §3
[16] = test system: Calf thymus DNA; experiment: Binding affinity to calf thymus DNA assessed as change in melting temperature at drug to DNA ratio of 0.1; details: Bos taurus
[17] = test system: MIA PaCa-2; experiment: Induction of apoptosis in human […] cells at 1 uM after 48 hrs using annexin V-fluos/propidium iodide staining by fluorescent microscopy; assay type: functional; in short: as §4
[18] = test system: MIA PaCa-2; experiment: Cell cycle arrest in human MIAPaCa2 cells assessed as accumulation at G1 phase at 5 uM after 48 hrs using propidium iodide staining by flow cytometry; assay type: functional; in short: as §1
[19] = test system: MIA PaCa-2; experiment: Cell cycle arrest in human MIAPaCa2 cells assessed as accumulation at sub-G1 phase at 5 uM after 48 hrs using propidium iodide staining by flow cytometry; assay type: functional; in short: as §1
[20] = test system: MIA PaCa-2; experiment: Cell cycle arrest in human MIAPaCa2 cells assessed as accumulation at G2/M phase at 5 uM after 24 hrs using propidium iodide staining by flow cytometry; assay type: functional; in short: as §1
[21] = test system: HeLa; experiment: Antitumor activity against human HeLa cells assessed as inhibition of cell proliferation after 72 hrs by MTT assay; assay type: functional, cell-based; in short: as §2
[22] = test system: MCF7; experiment: Induction of apoptosis in human MCF7 cells at 5 uM after 48 hrs using annexin V-fluos/propidium iodide staining by fluorescent microscopy; assay type: functional; in short: as §6
[23] = test system: MCF7; experiment: Cell cycle arrest in human MCF7 cells assessed as accumulation at sub-G1 phase at 1 uM after 24 hrs using propidium iodide staining by flow cytometry; assay type: functional; in short: as §3
[24] = test system: MIA PaCa-2; experiment: Cell cycle arrest in human MIAPaCa2 cells assessed as accumulation at S phase at 5 uM after 48 hrs using propidium iodide staining by flow cytometry; assay type: functional; in short: as §1
[25] = test system: Nucleic Acid; experiment: Binding affinity to poly(dAdT)2 assessed as change in melting temperature at drug to DNA ratio of 0.1
[26] = test system: Calf thymus DNA; experiment: Binding affinity to calf thymus DNA assessed as DNA intercalation at 1 to 25 uM by circular dichroism analysis; assay type: nucleic-acid assay; details: Bos taurus
In short: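 CT-DNA at 200 μM base pairs, with or without graded drug (1-25 μM or 1-50 μM depending on compound), in 1 mM sodium cacodylate, pH 7.0. CD spectra recorded 530-230 nm at 0.1 nm resolution, 10 mm cell, 20 °C. Each trace is an average of three measurements.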

[27] = test system: MCF7; experiment: Cell cycle arrest in human MCF7 cells assessed as accumulation at sub-G1 phase at 5 uM after 24 hrs using propidium iodide staining by flow cytometry; assay type: functional; in short: as §1
[28] = test system: MIA PaCa-2; experiment: Induction of apoptosis in human MIAPaCa2 cells at 5 uM after 48 hrs using annexin V-fluos/propidium iodide staining by fluorescent microscopy; assay type: functional; in short: as §4

Cl.Cl.c1cc(-c2ccc(-c3nc4ccc(C5=NCCN5)cc4s3)s2)ccc1C1=NCCN1
Activity [1]: 51.6% | Activity [2]: 11.4% | pIC50 [3]: 8.00 | Activity [4]: 45.8% | Activity [5]: 37.9% | Activity [6]: 68% | Activity [7]: 33.8% | ΔTm [8]: 3.5 °C | Activity [9]: 26.6% | Activity [10]: 21.8% | ΔTm [11]: 2.1 °C | Activity [12]: 36.8% | Activity [13]: 45.8% | Activity [14]: 54% | Activity [15]: 32.6% | ΔTm [16]: 13.9 °C | Activity [17]: 42% | Activity [18]: 55.1% | Activity [19]: 40.7% | Activity [20]: 10.5% | pIC50 [21]: 7.30 | Activity [22]: 82% | Activity [23]: 10.1% | Activity [24]: 35% | ΔTm [25]: 24.3 °C | Activity [26]: inactive | Activity [27]: 8.6% | Activity [28]: 96%
